Bioassay records (PubChem BioAssay)
PolyA inh = yeast polyadenylation inhibition | S. cerevisiae SKY197-pL101 polyadenylation reporter, beta-gal luminescence; efflux-impaired pdr1/pdr3 knockout yeast; score 100 = 6 SD above DMSO | activity score, % at 12 µM | 0.02% of 300,000 active;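 active = lowest replicate activity score at least 50, where 100 means six control SD above control mean; inconclusive = lowest score under 50 but half or more replicates reach 50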;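 also: yeast exposed to compound for 9 h at 30 °C; higher score means more reporter readthrough which indicates perturbed polyadenylation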
T cruzi repl = blocks replication of Trypanosoma cruzi; inhibition, % (test concentration not listed); T. cruzi beta-gal in NIH3T3, luminescence, 90 h; 1.4% of 300,000 active;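 active = mean inhibition across valid replicates above about 55%, limit read from the data; inconclusive = mean below that limit but half or more replicates reach it; inactive = mean below it, under half of replicates reach it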;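 also: signal also drops with host cell toxicity which is not excluded here; 0% = plate median of DMSO wells and 100% = zero luminescence signal; higher percent means less beta-gal luminescence so fewer parasites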
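assay system = mouse NIH/3T3 fibroblasts infected with β-gal-expressing T. cruzi Tulahuen C4 | input = 5,000 NIH/3T3 host cells per well | buffer or medium = DMEM plus 2% FBS | timing = 3 h host attachment, then at least 90 h co-culture | measured by = GalScreen luminescence, 60 min | evaluation = luminescence reflecting intracellular parasite burden, expressed as percent inhibition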
Calb FLC = affects C. albicans growth with fluconazole; 0.57% of 300,000 active; AID 1979; C. albicans CaCi-2 (fluconazole-resistant clinical isolate) + fluconazole, Alamar Blue growth, 48 h; growth inhibition, % (test concentration not listed);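 active = growth inhibition above about 58% in most replicates, limit read from the data, passing the limit was not always enough; inconclusive = exactly half the replicates above a set limit; inactive = most replicates below a set limit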;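 also: all wells also contain fluconazole at 8 µg/ml as a sub-toxic cotreatment; 0% = median of DMSO wells and 100% = median of geldanamycin control wells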
L major viab = Leishmania major promastigote growth inhibition; Leishmania major promastigotes, resazurin fluorescence viability; inhibition, % at 10 µM; 9% of 200,000 active; in the data active = inhibition above about 50%;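 also: promastigotes grown with compound for 44 hours at 28 °C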
NLRP3 yeast inh = NALP3 inhibition in yeast; 0.39% of 330,000 active; Yeast reconstituted NLRP3/ASC/caspase-1, beta-gal luminescence, 24 h; inhibition, % at 10 µM;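 active = inhibition of 50% or more; inactive = inhibition below 50%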;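 also: plate controls were induced DMSO wells for no effect and uninduced yeast grown without galactose for full effect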
NALP1 inh = NALP1 inhibition; S. cerevisiae NALP1/ASC/caspase-1 growth, X-gal OD620, 72 h; inhibition, % at 10 µM; 0.61% of 280,000 active; in the data active = inhibition mostly above about 24%, no sharp cut-off; inactive = mostly below about 32%
L major 1uM = blocks Leishmania major promastigote growth at 1 uM, repeat screen; L. major promastigote growth, resazurin fluorescence, 48 h; inhibition, % at 1 µM; shares compounds with L major viab; AID 1258; 13% of 1,100 active;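 active = inhibition above about 50% in both repeat tests, limit read from the data; inconclusive = one repeat under the set limit, the other over it; inactive = both repeats under the set limit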
* marks the source's active call; other numbers are inactive results; ? = inconclusive; / = not tested or not shown. Shown is part of a subset that was picked to be rich in hits.

SMILES	PolyA inh	T cruzi repl	Calb FLC	L major viab	NLRP3 yeast inh	NALP1 inh	L major 1uM
Brc1cccc(OCCN2CCc3ccccc3C2)c1	-4	48	36	/	18	7	/
O=C(COc1ccc(Cl)cc1)Nc1ccc(CN2CCOCC2)cc1	/	/	/	/	19	/	/
CCCCn1c(N)c(N(CCC(C)C)C(=O)c2ccccc2-n2cnnn2)c(=O)[nH]c1=O	/	/	/	/	-9	/	/
NS(=O)(=O)c1ccc(N=Nc2ccc(O)c3ncccc23)cc1	3	66*	79*	/	37	-44	/
Cc1ccc(C(=O)N/C(=C\c2sccc2C)C(=O)NCCCN2CCOCC2)cc1	?	-1	4	/	22	17	/
O=c1cc(-c2cccc3ccccc23)[nH][nH]1	8	-15	26	80*	6	8	-11
Cc1cc(C=O)c2c(c1)C=CC1(Oc3ccccc3C(=O)N1C)O2 (stereo unspecified)	7	-9	-6	100*	/	-57	-9
CC1=NCC(C)c2c1[nH]c1ccccc21 (stereo unspecified)	6	-4	-8	84*	1	4	-10
CN(C)c1cc(N/N=C/c2ccc(Cl)cc2)nc(N(C)C)n1	-16	?	98*	78*	/	5	74*
O=C(COc1ccccc1F)NC1CCN(Cc2ccccc2)CC1	-2	23	-9	91*	17	11	72*
CCOc1ccc(NC(=O)CN(C)C(=O)C2COc3ccccc3O2)cc1OCC (stereo unspecified)	/	/	/	/	17	/	/
O=C(CSc1nnc2c(n1)[nH]c1ccc(S(=O)(=O)N3CCOCC3)cc12)Nc1ccc(F)c(F)c1	8	1	7	-1	3	-33	/
CCOC(=O)C1CCN(C(c2ccccn2)c2c(C)[nH]c3ccccc23)CC1 (stereo unspecified)	-8	-5	0	35	25	12	/
CC(C)(C)c1ccc(S(=O)(=O)N2C=CC(C(F)(F)F)=NCC2)cc1	-4	-10	-2	59*	25	18	-13
c1cncc(-c2nnc(-c3cccnc3)nn2)c1	6	-2	21	97*	-14	26	-22
C=CCC1(/C=N/O)CCOC(C)(C)C1 (stereo unspecified)	-11	12	-18	/	-13	3	/
O=C(O)c1cc(-c2cccc(Cl)c2)nc2nc(N3CCCCC3)sc12	-8	2	26	63*	-6	10	-10
CN(C)c1ccc(N2CN=C3SCC(=O)N3C2)cc1	-35	?	15	62*	23	21	5
CCN(CC)C(=O)C1CCN(Cc2ccc(OCc3ccccc3)cc2)CC1	-15	24	-25	/	16	12	/
CC(C)CC(=O)OC1C(N2CCOCC2)c2c(ccc(/C=C/C(=O)N3CCOCC3)c2O)OC1(C)C (stereo unspecified)	18	-4	-5	90*	11	11	-16
O=C(/C=C/c1ccc(Cl)c([N+](=O)[O-])c1)Nc1ccc(NC(=O)c2ccco2)cc1	-3	-14	3	0	/	15	/
CCN(CC)CCOC(c1ccccc1)c1ccc(C)cc1 (stereo unspecified)	24	3	-3	96*	25	16	74*
COc1ccccc1N1CCN(C2CCN(C(=O)c3cccc(F)c3)CC2)CC1	-2	-1	3	82*	-14	-7	-17
CC(=O)N1CCN(C(=O)c2cccc(S(=O)(=O)N3c4ccccc4CC3C)c2)CC1 (stereo unspecified)	/	/	/	/	12	/	/
COCCN(CCNC(=O)c1ccc(NC2=NC3CS(=O)(=O)CC3S2)cc1)Cc1ccco1 (stereo unspecified)	13	-5	2	/	-3	17	/
SMILES	PolyA inh	T cruzi repl	Calb FLC	L major viab	NLRP3 yeast inh	NALP1 inh	L major 1uM
Cc1cc(C(=O)CCl)c(C)n1Cc1ccco1	-14	80*	2	100*	-83	-16	93*
O=C(Oc1ccccc1)c1cccc(N2C(=O)CCC2=O)c1	-13	-47	-6	-6	4	16	/
O=C(/C=C/c1cccc([N+](=O)[O-])c1)NCCN1C(=O)S/C(=C\c2cccnc2)C1=O	1	-5	0	60*	7	-15	6
Cc1cc(C)cc(NC(=O)COC(=O)CC2CCCC2)c1	/	/	/	/	11	/	/
Cc1[nH]n(-c2ccccc2)c(=O)c1/C=N/NC(=O)c1cccc([N+](=O)[O-])c1	/	/	/	-4	20	-9	/
O=S(=O)(c1ccc(F)cc1)c1nc(-c2ccco2)oc1Nc1ccccc1	-9	4	-3	3	12	36	/
O=C(O)/C=C/C(=O)NC1CCS(=O)(=O)C1 (stereo unspecified)	1	-38	12	61*	2	23	-13
Cc1cc(C)cc(OCC(=O)Nc2ccc3c(c2)OCO3)c1	18	-13	-31	62*	17	20	17
Cc1cc(C(=O)N2CCCC(N3CCN(c4cccc(Cl)c4)CC3)C2)nc(C)n1 (stereo unspecified)	4	-7	5	/	-10	3	/
c1ccc(CNc2nc(-c3cccs3)nc3ccccc23)cc1	-7	35	26	99*	/	18	59*
Cc1ccc(O)c(Nc2ncnc3ccccc23)c1	-17	-6	7	/	7	10	/
COc1ccc2nc(N3C(=O)/C(=C/c4ccccc4)NC3=S)sc2c1	-10	-11	-9	61*	4	28	-13
COc1ccccc1/C=C1\SC(=S)N(CC(=O)Nc2nnc(C)s2)C1=O	33	9	?	-3	-5	-13	/
O=[N+]([O-])c1ccc2c(c1)C(N1CCOCC1)/C(=C/COc1ccc3ccccc3c1Br)O2 (stereo unspecified)	-14	34	21	97*	22	40	-1
CC1CCC(C(C)C)C(OC(=O)Cn2c(-c3ccc(Cl)cc3)[n+](C)c3ccccc32)C1 (stereo unspecified)	?	52	-4	/	8	/	/
N#C/C(=C\Nc1ccccc1O)c1nc2ccccc2o1	-22	2	-9	79*	/	0	-78
Cc1sc2nc(CN(Cc3cccs3)C(=O)NC3CCCCC3)[nH]c(=O)c2c1C	3	12	3	53*	15	22	2
Cc1ccc(N(C(=O)C2CCCC2)C2C=CS(=O)(=O)C2)cc1C (stereo unspecified)	-12	-11	-4	56*	3	12	-9
